Source: PMC2649974 (Proteins, 2009)

Experiments:
human PMK [1] = molecular target: T1, human PMK (Homo sapiens, UniProt Q15126); type: binding; conditions: for Kd: read-out: Kd in all complexes, binary and ternary complexes, NMR, pH 6.5, 25 °C
T1 sequence (Q15126 1-192): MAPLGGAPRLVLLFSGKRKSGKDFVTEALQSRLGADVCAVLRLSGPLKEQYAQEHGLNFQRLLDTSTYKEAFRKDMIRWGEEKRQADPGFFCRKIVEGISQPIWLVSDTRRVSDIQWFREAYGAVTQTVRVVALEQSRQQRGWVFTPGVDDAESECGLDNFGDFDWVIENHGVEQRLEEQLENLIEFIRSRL
Outline: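 Uniformly 15N-labelled His6-tagged human PMK from E. coli BL21(DE3) Rosetta, Ni-purified. Held at 400-600 μM in 20 mM KH2PO4, 5 mM DTT, 10% D2O, 0.02% NaN3, pH 6.5, 25 °C. Mg-ADP (1:1 MgCl2) or M5P added in 100 μM steps to saturation, in either order. Fast-exchange 1H/15N shifts (15N scaled by 6.51) were fitted to a quadratic with total protein and ligand.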

human PMK [2] = molecular target: T1, human PMK; conditions: previously reported Km values; cited from earlier work

Structure (SMILES): Nc1ncnc2c1ncn2[C@@H]1O[C@H](COP(=O)(O)OP(=O)(O)NP(=O)(O)O)[C@@H](O)[C@H]1O [AMP-PNP]
- binding to PMK (in words) (human PMK [1]; compared to ATP or ADP, HSQC titration onto Apo-PMK): binds only weakly

Structure (SMILES): C[C@@](O)(CCOP(=O)(O)O)CC(=O)O [M5P, mevalonate 5-phosphate]
- Kd (human PMK [1]): 6 to 60 µM
- Km (human PMK [2]): 34 ± 3 µM

Structure (SMILES): Nc1ncnc2c1ncn2[C@@H]1O[C@H](COP(=O)(O)OP(=O)(O)O)[C@@H](O)[C@H]1O [Mg-ADP, ADP]
- Kd (human PMK [1]): 6 to 60 µM
- Km (human PMK [2]): 47 ± 5 µM
